Hits are enriched below; roughly 3.5% of the tested compounds scored in any of these assays.
RGS4 act – RGS4 potentiation or activation; HEK293 M3R/inducible RGS4, carbachol calcium flux Fluo4; active compounds read low; B-score at 10 µM; hit rate 0.92% among 310,000; AID 463111;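 active = B-score of the integrated calcium signal more than 4 SD below the library mean, with starting fluorescence not abnormally high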;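 note: negative B-score means reduced calcium response which marks RGS4 activation or potentiation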
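Material: Inducible-RGS4 HEK293 cells carrying M3 receptor; also added: carbachol at ECmax as muscarinic agonist stimulus; incubation: compound preincubation 20 min at room temperature before agonist; signal: Fluo4-AM (2 µM) calcium-flux fluorescence, kinetic read; measure: integrated calcium ratio converted to B score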
RGS4 inh – human RGS4 inhibition. B-score at 10 µM. P49798. HEK293 M3R/RGS4 inducible, Fluo-4 calcium flux; active compounds read high; triggered by carbachol at its EC20. hit rate 0.45% among 310,000. AID 463165;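 active = B-score, a plate-corrected calcium signal, over three deviations above library mean, with baseline fluorescence within five deviations of library mean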;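 note: RGS4 expression induced by doxycycline in cells with stable M3 receptor; B-score is computed from the integrated fluorescence ratio over baseline after carbachol; higher B-score means a larger calcium signal and so more RGS4 inhibition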
Target sequence (P49798 whole entry, looked up): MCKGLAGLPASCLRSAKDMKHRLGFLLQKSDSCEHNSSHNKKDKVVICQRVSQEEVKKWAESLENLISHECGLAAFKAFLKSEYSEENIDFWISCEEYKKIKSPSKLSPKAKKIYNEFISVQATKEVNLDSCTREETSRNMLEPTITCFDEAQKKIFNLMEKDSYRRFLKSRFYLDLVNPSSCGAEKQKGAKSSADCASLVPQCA
MrgX1 ag – human MrgX1 receptor agonism, primary screen. B-score at 10 µM. Q96LB2. MrgX1-HEK293 cells, Fluo-4 calcium fluorescence, agonist mode; active compounds read high. AID 588627. hit rate 0.44% among 310,000;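 active = calcium response B-score plate-corrected fluorescence ratio at least 3 library SD, with starting fluorescence B-score inside 5 SD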
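Assay system: MrgX1-expressing HEK293 cells / Amount: fifteen thousand cells per well / Doses: test compound in the initial addition of three / Timing: cells plated overnight, dye loaded 0.5 h 37 °C, 0.5 h room temperature / Technique: kinetic calcium dye fluorescence, Fluo-4 NW / Control set: positive and negative controls per plate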
MrgX1 allo act – human MrgX1 positive allosteric modulation, primary screen; Q96LB2; MrgX1-HEK293, Fluo-4 calcium flux, FDSS; active compounds read high; B-score at 10 µM; hit rate 0.63% among 310,000; AID 588675;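 active = plate-corrected calcium response at least 3 library SD above typical, normal starting fluorescence, not activating the receptor alone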;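 note: compound read alongside a low EC10 to EC30 dose of BAM8-22 agonist; peak minus trough fluorescence over baseline measured at the second addition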
MrgX1 antagonist – blocks BAM8-22 activation of human MrgX1 receptor; Q96LB2; MRGX1-HEK293 calcium flux, Fluo-4, BAM8-22 antagonism; active compounds read low; B-score at 10 µM; hit rate 1.3% among 310,000; AID 588676;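 active = calcium-response B-score plate-corrected more than 3 library SD below zero, starting fluorescence within 5 deviations, no agonist response on first addition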;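 note: peak minus trough fluorescence over baseline after final BAM8-22 challenge near maximal dose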
An asterisk follows results filed as active; i = inactive; . = not tested or not shown.

SMILES | RGS4 act | RGS4 inh | MrgX1 ag | MrgX1 allo act | MrgX1 antagonist
Cc1ccc(-c2noc(-c3cc(C(C)(C)C)nn3Cc3ccccc3)n2)cc1 | i | i | i | i | -6.8*
O=[N+]([O-])c1cc(Br)c(Nc2ccccc2)c([N+](=O)[O-])c1 | i | i | i | 6.6* | i
CSc1ccccc1NC(=O)CN(C1CCCCC1)S(C)(=O)=O | i | i | i | i | i
Fc1cccc(NC(=S)NC2CCCCCCC2)c1 | i | i | i | i | i
CN(C)N1C(N)=C(C#N)C(c2cccnc2)C2=C1CC(C)(C)CC2=O (configuration not stated) | i | i | i | i | -4.8*
CC(C)C1OC2c3cccc4cccc(c34)C2N1c1ccccc1 (configuration not stated) | i | i | 39* | i | i
CC(=O)OCC(=O)Nc1ccc([N+](=O)[O-])cc1Cl | i | i | i | i | i
C/C(=C\C(=O)C(F)(F)F)Nc1cc(C)cc(C)c1 | i | i | i | i | i
COc1ccc(N2CCN(C(=O)Cc3csc(NC(=O)Nc4ccccc4OC)n3)CC2)cc1 | i | i | i | i | i
CCOC(=O)C1CCCN(C(=O)c2csc(-c3ccc4c(c3)CCO4)n2)C1 (configuration not stated) | i | i | i | i | i
COc1ccc(Cl)cc1N1C(=O)c2cccnc2C1=O | i | i | i | i | i
COc1cc(/C=C2\CCC/C(=C\c3ccc(O)c(OC)c3)C2=O)ccc1O | -9.9* | i | i | i | -5.7*
O=C1Nc2ccc([N+](=O)[O-])cc2OC1CCN1CCCC1 (configuration not stated) | i | i | i | 12* | i
O=C(/C(N=Nc1cccc(C(F)(F)F)c1)=C(/O)c1cccs1)C(F)(F)F | -9.2* | i | i | i | i
C[n+]1ccccc1/C=C/c1cc(Br)ccc1O | -8.5* | i | i | i | i
COC(=O)c1cccc(NC(=O)CN2C(=O)c3ccccc3C2=O)c1 | i | i | i | i | i
O=c1c(/C=N/OCc2ccc(Cl)cc2Cl)c[nH]n1-c1cccc(Cl)n1 | i | i | 45* | i | i
O=C(NCCN1CCOCC1)c1ccc2c(c1)N(Cc1ccccc1)C(=O)CS2 | i | i | i | i | i
O=C(N/N=C/c1ccncc1)c1ccc(NS(=O)(=O)c2cccs2)cc1 | i | i | i | 9.6* | i
CC(O)[C@H]1CNC(=O)C(=O)N1CCC12CC3CC(CC(C3)C1)C2 (some centres not stated) | i | i | i | i | i
C/C(=N\Nc1cc(C(F)(F)F)ccc1Cl)c1ccncc1 | -7.6* | i | i | i | i
Cc1nn(C)c(C(=O)N/N=C/c2ccccc2)c1[N+](=O)[O-] | -9.9* | i | i | i | i
CN1CCN(CCC=C2c3ccccc3Sc3ccc(S(=O)(=O)N(C)C)cc32)CC1 | . | . | i | i | i
COCCn1c(=NC(=O)/C=C/c2ccccc2)sc2cc(NC(C)=O)ccc21 | i | i | i | i | -4.9*
Cc1cc(O)c2c(-c3ccccc3)cc(=O)oc2c1 | . | . | 44* | i | i
CCn1nc(NS(=O)(=O)c2ccccc2[N+](=O)[O-])c2cc3ccc(C)cc3nc21 | i | i | i | 9.2* | i
O=C(Nc1ccc(S(=O)(=O)NC2=NCCCCC2)cc1)c1ccc(C(F)(F)F)cc1 | i | i | i | i | i
Cc1c2cnn(CC(=O)N3CCN(c4ncccn4)CC3)c(=O)c2c(C)n1Cc1ccc(F)cc1 | i | i | i | i | i
Cc1ccc(CSc2nc3ccccc3cc2C=O)cc1 | -8.3* | i | i | i | i
O=C(Nc1nc(SCc2ccc(F)cc2)ns1)c1ccco1 | i | 8.2* | i | i | i

Assay outcomes from PubChem.
